≈ marks a conversion by molar mass, not a printed value.
What was measured:
Candida albicans = assay: Minimum inhibitory concentration against Candida albicans; format: functional
Summary of the method: (§1)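 Disk diffusion on YPG agar. Yeast suspension from 24 h YPG broth (C. albicans five isolates and Y. lipolytica at 28 °C, B. poitrasii at 37 °C) spread-plated. Filter disks carried a DMSO control or graded compound amounts from 1 mg/mL DMSO stock. Plates incubated 28 °C, 24 h. MIC taken as lowest concentration giving an inhibition zone; triplicate.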

Yarrowia lipolytica = assay: Minimum inhibitory concentration against Yarrowia lipolytica; format: functional; summary of the method: as §1
Benjaminiella = assay: Minimum inhibitory concentration against Benjaminiella poitrassi; format: functional; summary of the method: as §1
HEp-2 = assay: Antiproliferative activity against HEp-2 cells; format: functional, cell-based; settings: Homo sapiens
Summary of the method: (§2)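 MEM with 10% heat-inactivated FBS at 37 °C, 5% CO2. Cells seeded at 15 000/well and adhered 24 h. Treated in triplicate for 72 h with 0, 0.1, 1.0 or 10 μM compound from DMSO stock. MTT 1 mg/mL for 4 h at 37 °C, formazan dissolved in 2-propanol, OD 570 nm (630 nm reference). DMSO-only cells set as 100% growth.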

MCF7 = assay: In vitro antiproliferative activity against MCF-7 cells; format: functional, cell-based; settings: Homo sapiens; summary of the method: as §2

IC50 (MCF7) | Compound | MIC (Candida albicans) | MIC (Yarrowia lipolytica) | MIC (Benjaminiella) | IC50 (HEp-2)
 | C[C@H](CCC(=O)NCCNCCNC(=O)CC[C@H](C)[C@H]1CCC2C3C(C[C@@H](O)[C@@]21C)[C@@]1(C)CC[C@@H](O)CC1C[C@H]3O)[C@H]1CCC2C3C(C[C@@H](O)[C@@]21C)[C@@]1(C)CC[C@@H](O)CC1C[C@H]3O (stereo partly drawn) | 0.0113 µM (≈ 0.01 µg/mL) | 0.0113 µM (≈ 0.01 µg/mL) | 0.0113 µM (≈ 0.01 µg/mL) | 
2.2 µM | C[C@H](CCC(=O)NCCNC(=O)CC[C@H](C)[C@H]1CCC2C3CCC4C[C@H](O)CC[C@]4(C)C3C[C@@H](O)[C@@]21C)[C@H]1CCC2C3CCC4C[C@H](O)CC[C@]4(C)C3C[C@@H](O)[C@@]21C (stereo partly drawn) |  |  |  | 2.2 µM
 | C[C@@H]1C[C@@H]([C@H](O)CC2CC(=O)NC(=O)C2)C(=O)[C@@H](C)C1 [CYCLOHEXIMIDE] | > 0.9 µM | 0.106 µM (≈ 0.0298 µg/mL) | 0.071 µM (≈ 0.02 µg/mL) | 

— ChEMBL document CHEMBL1149324, “New steroidal dimers with antifungal and antiproliferative activity” (J Med Chem, 2004)
